Measurements reported in ChEMBL document CHEMBL1128171, “A series of N4-imidoethyl derivatives of 1-(2,3-dihydro-1,4-benzodioxin-5-yl)piperazine as 5-HT1A receptor ligands: synthesis and structure-affinity relationships” (J Med Chem, 1995).

Tests used:
[1] = target: T1, 5-hydroxytryptamine receptor 1A (Rattus norvegicus, UniProt P19327); experiment: Inhibition of [3H]2-(di-N-propylamino)-8-hydroxytetralin binding to 5-HT1A receptor of rat frontal cortex homogenates; type: tissue-based
T1 sequence (P19327 whole entry): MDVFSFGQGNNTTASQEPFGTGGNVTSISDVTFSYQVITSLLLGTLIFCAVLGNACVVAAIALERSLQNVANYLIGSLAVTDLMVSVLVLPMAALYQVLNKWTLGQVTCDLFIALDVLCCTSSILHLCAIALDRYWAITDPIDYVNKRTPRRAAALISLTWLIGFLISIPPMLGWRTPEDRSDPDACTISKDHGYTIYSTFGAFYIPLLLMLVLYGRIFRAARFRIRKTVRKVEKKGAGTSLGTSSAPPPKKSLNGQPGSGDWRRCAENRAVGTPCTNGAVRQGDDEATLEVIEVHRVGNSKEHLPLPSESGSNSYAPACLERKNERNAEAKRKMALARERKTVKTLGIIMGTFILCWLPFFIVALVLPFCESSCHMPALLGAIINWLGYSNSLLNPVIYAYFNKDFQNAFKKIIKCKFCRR
Summary of the method: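 Rat frontal cortex homogenates incubated with [3H]-8-OH-DPAT at 37 °C, pH 7.7. Four to six drug concentrations, each in triplicate; three to six assays per value. IC50 for displacement of specific binding converted to Ki by Cheng–Prusoff using radioligand concentration and Kd. Reported as pKi.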

[2] = Ionisation constant of the compound; type: ADME
Summary of the method: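 Potentiometric titration at 37 °C (±1 °C) under nitrogen, using a glass pH electrode calibrated at pH 4, 7 and 9. 30 mg substance in 40 mL 0.1 M KCl in carbonate-free water, 0.002-0.005 M. Titrant 0.05 M NaOH added in 0.05 mL steps. pKa calculated from 5-15 curve points (pre-precipitation only) and averaged.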

| Ki [1] [nM] | pKa [2] | SMILES |
| --- | --- | --- |
| 63.1 | 6.3 | CC1=CC(=O)N(CCN2CCN(c3cccc4c3OCCO4)CC2)C1=O |
| 4.79 | 6.1 | Cc1ccc2c(c1)C(=O)N(CCN1CCN(c3cccc4c3OCCO4)CC1)C2=O |
| 6.46 | 6.3 | O=C1C2=C(CCCC2)C(=O)N1CCN1CCN(c2cccc3c2OCCO3)CC1 |
| 10 | 6.05 | O=C1C2CC=CCC2C(=O)N1CCN1CCN(c2cccc3c2OCCO3)CC1 (configuration not stated) |
|  | 6.07 | O=C1C2CCCCC2C(=O)N1CCN1CCN(c2cccc3c2OCCO3)CC1 (configuration not stated) |
| 977 | 5.9 | O=C1C=CC(=O)N1CCN1CCN(c2cccc3c2OCCO3)CC1 |
| 0.708 | 6.51 | O=C1CC2(CCCC2)CC(=O)N1CCN1CCN(c2cccc3c2OCCO3)CC1 |
| 32.4 |  | O=C1c2ccccc2C(=O)N1CCN1CCN(c2cccc3c2OCCO3)CC1 |
| 110 | 6.16 | O=C1CCC(=O)N1CCN1CCN(c2cccc3c2OCCO3)CC1 |
| 347 | 6.4 | O=C1CCCC(=O)N1CCN1CCN(c2cccc3c2OCCO3)CC1 |
| 4.68 | 6.42 | CC1(C)CC(=O)N(CCN2CCN(c3cccc4c3OCCO4)CC2)C(=O)C1 |
| 151 | 6.16 | CC1CC(=O)N(CCN2CCN(c3cccc4c3OCCO4)CC2)C1=O (configuration not stated) |
